Active and inactive are the calls of the source. The rule behind the calls is not given here.
Legend:
[1] = system: NCI-H226; experiment: Anticancer activity against human NCI-H226 cells after 48 hrs by MTT assay; format: functional; conditions: NCI-H226, 48 h
[2] = system: BT-549; experiment: Anticancer activity against human BT549 cells after 48 hrs by MTT assay; format: functional; conditions: BT-549, 48 h
[3] = system: HL-60; experiment: Cell cycle arrest in human HL60 assessed as cell accumulation in Sub-G1 phase at 1 uM after 24 hrs by propidium iodide staining-based flow cytometric analysis; format: functional
Summary of the method: (§1)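 HL-60 cells were preincubated for 3 h with or without the pan-caspase inhibitor z-VAD-fmk, then co-exposed to compound at 1 μM for 24 h. Cells were washed in PBS and fixed overnight in ice-cold 70% ethanol at −20 °C. They were stained for 30 min in the dark with propidium iodide 4 μg/mL, 0.1 mg/ml RNase and 1% Triton X-100. DNA content was read on a FACScan flow cytometer.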

[4] = system: HL-60; experiment: Cell cycle arrest in human HL60 assessed as cell accumulation in G2/M phase at 1 uM after 24 hrs by propidium iodide staining-based flow cytometric analysis; format: functional; summary of the method: as §1
[5] = system: Malme-3M; experiment: Anticancer activity against human MALME-3M cells after 48 hrs by MTT assay; format: functional
[6] = system: NCI-H460; experiment: Cytotoxicity against human H460 cells after 48 hrs by MTT assay; format: functional, cell-based; conditions: NCI-H460, 48 h
Summary of the method: (§2)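 H460 or HL-60 cells were exposed to vehicle or compound for 48 h. Growth was read by MTT reduction at 570 nm, and IC50 was calculated.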

[7] = system: HCT-15; experiment: Anticancer activity against human HCT15 cells after 48 hrs by MTT assay; format: functional; conditions: HCT-15, 48 h
[8] = system: K562; experiment: Anticancer activity against human K562 cells after 48 hrs by MTT assay; format: functional; conditions: K562, 48 h
[9] = system: HL-60; experiment: Growth inhibition of human HL60 cells after 24 to 48 hrs by trypan blue exclusion assay; format: functional, cell-based
Summary of the method: (§3)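 HL-60 cells were given the indicated concentrations for 24 h and 48 h. Viable cells were counted by trypan blue exclusion. Values are mean ± SD of four independent experiments.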

[10] = system: NCI-H460; experiment: Anticancer activity against human NCI-H460 cells after 48 hrs by MTT assay; format: functional; conditions: NCI-H460, 48 h
[11] = system: HL-60; experiment: Induction of cell cycle arrest at G2/M phase in human HL60 cells assessed as decrease in CDK1 protein expression after 24 hrs by Western blot analysis; format: functional, cell-based
Summary of the method: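 HL-60 cells at 2 × 10⁵/mL were exposed to the indicated concentrations for 24 h, washed in PBS and lysed for total protein. Immunoblots used HRP-linked secondary antibodies with ECL detection. Cyclin B1, CDK1, caspase-3 (17 kDa active form) and PARP (85 kDa fragment) were quantified and normalised to β-actin.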

[12] = system: NCI-H23; experiment: Anticancer activity against human NCI-H23 cells after 48 hrs by MTT assay; format: functional; conditions: NCI-H23, 48 h
[13] = system: Detroit 551; experiment: Cytotoxicity against human Detroit 551 cells after 48 hrs by MTT assay; format: cell-based; conditions: Detroit 551, 48 h
Summary of the method: (§4)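 Hep 3B (hepatoma) or Detroit 551 (normal skin) cells, grown at 37 °C and 5% CO₂ in DMEM with 10% FBS, penicillin/streptomycin and 1% L-glutamine, were used in log phase. Cells were exposed to vehicle or compound for 48 h. Growth was read by MTT reduction at 570 nm, and IC50 was calculated.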

[14] = system: EKVX; experiment: Anticancer activity against human EKVX cells after 48 hrs by MTT assay; format: functional
[15] = system: T47D; experiment: Anticancer activity against human T47D cells after 48 hrs by MTT assay; format: functional
[16] = system: HCC 2998; experiment: Anticancer activity against human HCC2998 cells after 48 hrs by MTT assay; format: functional; conditions: HCC 2998, 48 h
[17] = system: HOP-62; experiment: Anticancer activity against human HOP62 cells after 48 hrs by MTT assay; format: functional; conditions: HOP-62, 48 h
[18] = system: TK-10; experiment: Anticancer activity against human TK10 cells after 48 hrs by MTT assay; format: functional; conditions: TK-10, 48 h
[19] = system: HL-60; experiment: Cytotoxicity against human HL60 cells after 48 hrs by MTT assay; format: functional, cell-based; conditions: HL-60, 48 h; summary of the method: as §2
[20] = system: OVCAR-5; experiment: Anticancer activity against human OVCAR5 cells after 48 hrs by MTT assay; format: functional; conditions: OVCAR-5, 48 h
[21] = system: COLO 205; experiment: Anticancer activity against human COLO205 cells after 48 hrs by MTT assay; format: functional; conditions: COLO 205, 48 h
[22] = system: HL-60; experiment: Growth inhibition of human HL60 cells at 0.1 to 1 uM by trypan blue exclusion assay; format: functional, cell-based; conditions: TDE = time-dependent effect; summary of the method: as §3
[23] = system: HT-29; experiment: Anticancer activity against human HT-29 cells after 48 hrs by MTT assay; format: functional; conditions: HT-29, 48 h
[24] = system: U-251; experiment: Anticancer activity against human U251 cells after 48 hrs by MTT assay; format: functional; conditions: U-251, 48 h
[25] = system: HCT-116; experiment: Anticancer activity against human HCT116 cells after 48 hrs by MTT assay; format: functional; conditions: HCT-116, 48 h
[26] = system: HL-60; experiment: Cell cycle arrest in human HL60 assessed as cell accumulation in G2/M phase at 1 uM after 24 hrs pretreated with pan-caspase inhibitor z-VAD-fmk for 3 hrs by propidium iodide staining-based flow cytometric analysis; format: functional; design: scale not given: the % may be the effect or the level left; summary of the method: as §1
[27] = system: HL-60; experiment: Cell cycle arrest in human HL60 assessed as cell accumulation in Sub-G1 phase at 1 uM after 24 hrs pretreated with pan-caspase inhibitor z-VAD-fmk for 3 hrs by propidium iodide staining-based flow cytometric analysis; format: functional; design: scale not given: the % may be the effect or the level left; summary of the method: as §1
[28] = Anticancer activity against human Hs 578T cells after 48 hrs by MTT assay; format: functional
[29] = system: HL-60; experiment: Induction of apoptosis in human HL60 cells assessed as formation of apoptotic bodies at 1 uM after 24 hrs; format: functional, cell-based
Summary of the method: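 HL-60 cells were exposed to 1 μM for 24 h. Apoptotic morphology, scored as cell shrinkage and apoptotic bodies, was examined by microscopy at 200×.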

[30] = Cytotoxicity against human Hep3B cells after 48 hrs by MTT assay; format: functional, cell-based, Hep 3B2; summary of the method: as §4
[31] = read-out: pLC50 (the source's name) (converted)

With `Cc1ccc(-c2cc(=O)c3cc4c(cc3[nH]2)OCO4)[se]1` the GI50 [1] was 389 nM, the CC50 [1, 31] was > 100000 nM and the TGI ([1]; read-out: pTGI) was > 100000 nM. The GI50 [2] was 447 nM, the CC50 [2, 31] was > 100000 nM and the TGI ([2]; read-out: pTGI) was > 100000 nM. The Activity [3] was 21%, the Activity [4] was 44.3% and the GI50 [5] was 427 nM. For the same compound, the CC50 [5, 31] was > 100000 nM, the TGI ([5]; read-out: pTGI) was > 100000 nM and the IC50 [6] was 400 nM. The GI50 [7] was 339 nM, the CC50 [7, 31] was > 100000 nM and the TGI ([7]; read-out: pTGI) was > 100000 nM. For the same compound, the GI50 [8] was 282 nM, the CC50 [8, 31] was > 100000 nM and the TGI ([8]; read-out: pTGI) was > 100000 nM. The “growth inhibition (GI)” value [9] was “Dose-dependent effect”, the GI50 [10] was 331 nM and the CC50 [10, 31] was > 100000 nM. The TGI ([10]; read-out: pTGI) was > 100000 nM, the Activity [11] was “Dose-dependent effect” and the GI50 [12] was 741 nM. The CC50 [12, 31] was > 100000 nM, the TGI ([12]; read-out: pTGI) was > 100000 nM and the IC50 [13] was > 25000 nM. For the same compound, the GI50 [14] was 617 nM, the CC50 [14, 31] was > 100000 nM and the TGI ([14]; read-out: pTGI) was > 100000 nM. For the same compound, the GI50 [15] was 871 nM, the CC50 [15, 31] was > 100000 nM and the TGI ([15]; read-out: pTGI) was > 100000 nM. For the same compound, the GI50 [16] was 288 nM, the CC50 [16, 31] was > 100000 nM and the TGI ([16]; read-out: pTGI) was > 100000 nM. The GI50 [17] was 562 nM, the CC50 [17, 31] was > 100000 nM and the TGI ([17]; read-out: pTGI) was > 100000 nM. For the same compound, the GI50 [18] was 10000 nM, the CC50 [18, 31] was > 100000 nM and the TGI ([18]; read-out: pTGI) was > 100000 nM. For the same compound, the IC50 [19] was 300 nM, the GI50 [20] was 1700 nM and the CC50 [20, 31] was > 100000 nM. For the same compound, the TGI ([20]; read-out: pTGI) was > 100000 nM, the GI50 [21] was 2630 nM and the CC50 [21, 31] was > 100000 nM. The TGI ([21]; read-out: pTGI) was > 100000 nM, the “growth inhibition (GI)” value [22] was “tde” and the GI50 [23] was 269 nM. For the same compound, the CC50 [23, 31] was > 100000 nM, the TGI ([23]; read-out: pTGI) was > 100000 nM and the GI50 [24] was 339 nM. The CC50 [24, 31] was > 100000 nM, the TGI ([24]; read-out: pTGI) was > 100000 nM and the GI50 [25] was 288 nM. For the same compound, the CC50 [25, 31] was > 100000 nM, the TGI ([25]; read-out: pTGI) was > 100000 nM and the Activity [26] was 55.5%. The Activity [27] was 10.2%, the GI50 [28] was 347 nM and the CC50 [28, 31] was > 100000 nM. For the same compound, the TGI ([28]; read-out: pTGI) was > 100000 nM, the Activity [29] was “Active” and the IC50 [30] was 200 nM.

Reference: ChEMBL document CHEMBL1909500, “Synthesis and in vitro anticancer activity of 6,7-methylenedioxy (or 5-hydroxy-6-methoxy)-2-(substituted selenophenyl)quinolin-4-one analogs” (Eur J Med Chem, 2011)
